Laboratory results taken from ChEMBL document CHEMBL1208665, “Discovery of new 1,3,5-triazine scaffolds with potent activity against Mycobacterium tuberculosis H37Rv” (Eur J Med Chem, 2010).
Values after ≈ are worked out from the molar mass of the structure shown.

Tested on: Mycobacterium tuberculosis
Experiment: Antimycobacterial activity against Mycobacterium tuberculosis H37Rv […] after 4 weeks
Format: functional
Details: not given
Procedure, shortened: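 Agar-slant dilution against H37Rv. Compounds from 1.0 mg/mL DMSO stock, two-fold serial dilutions, were incorporated into OADC-supplemented medium (2 mL/tube final) and solidified slanted. Inoculum spread on the surface, incubated 37 °C for 4 weeks. Drug-free tubes served as control. MIC is the lowest concentration giving complete growth inhibition relative to the inoculum used.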

SMILES | MIC [µg/mL]
CCCCNc1cc(-c2cc(OC)c(OC)c(OC)c2)nc(N)n1 | > 12.5
CCNc1nc(NCC)nc(N2CCCCC2)n1 | > 12.5
COc1cc(-c2cc(SC)nc(Nc3nc(N4CCOCC4)nc(N4CCOCC4)n3)n2)cc(OC)c1OC | > 12.5
CCCNc1nc(NCCC)nc(N2CCCc3ccccc32)n1 | > 12.5
CCCCNc1nc(NCCCC)nc(Nc2nc(SC)cc(-c3cc(OC)c(OC)c(OC)c3)n2)n1 | > 12.5
COc1ccc(-c2cc(SC)nc(Nc3nc(NC(C)C)nc(NC(C)C)n3)n2)cc1OC | 12.5 (≈ 26.6 µM)
COc1cc(-c2cc(SC)nc(Nc3nc(NC(C)(C)C)nc(NC(C)(C)C)n3)n2)cc(OC)c1OC | 3.12 (≈ 5.9 µM)
CC(C)Nc1nc(NNC(=O)c2ccncc2)nc(N2CCCc3ccccc32)n1 | 3.12 (≈ 7.71 µM)
CCCNc1nc(NCCC)nc(N2CCCCC2)n1 | 12.5 (≈ 44.9 µM)
O=C(NNc1nc(N2CCOCC2)nc(N2CCCc3ccccc32)n1)c1ccncc1 | 3.12 (≈ 7.21 µM)
c1ccc2c(c1)CCN(c1nc(N3CCOCC3)nc(N3CCc4ccccc4C3)n1)C2 | > 12.5
CC(C)(C)Nc1nc(NNC(=O)c2ccncc2)nc(N2CCc3ccccc3C2)n1 | 3.12 (≈ 7.46 µM)
CCNC1CN(c2cc(-c3cc(OC)c(OC)c(OC)c3)nc(N)n2)CCO1 (stereo unspecified) | > 12.5
CC(C)Nc1nc(NC(C)C)nc(N2CCCc3ccccc32)n1 | > 12.5
CCN(CC)CCNc1nc(N2CCc3ccccc3C2)nc(N2CCc3ccccc3C2)n1 | > 12.5
CC(C)(C)Nc1nc(NNC(=O)c2ccncc2)nc(N2CCCc3ccccc32)n1 | 3.12 (≈ 7.46 µM)
CCNC1CN(c2nc(Nc3nc(SC)cc(-c4ccc(OC)c(OC)c4)n3)nc(N3CCOC(NCC)C3)n2)CCO1 (stereo unspecified) | > 12.5
COc1cc(-c2cc(SC)nc(Nc3nc(N4CCCCC4)nc(N4CCCCC4)n3)n2)cc(OC)c1OC | 6.25 (≈ 11.3 µM)
COc1ccc(-c2cc(SC)nc(Nc3nc(N4CCOCC4)nc(N4CCOCC4)n3)n2)cc1OC | > 12.5

SMILES | MIC [µg/mL]
CC(C)(C)Nc1nc(N2CCc3ccccc3C2)nc(N2CCc3ccccc3C2)n1 | > 12.5
O=C(NNc1nc(N2CCc3ccccc3C2)nc(N2CCc3ccccc3C2)n1)c1ccncc1 | 3.12 (≈ 6.52 µM)
CCCNC1COCCN1c1nc(N2CCCc3ccccc32)nc(N2CCCc3ccccc32)n1 (stereo unspecified) | > 12.5
O=C(NNc1nc(N2CCCCC2)nc(N2CCc3ccccc3C2)n1)c1ccncc1 | 3.12 (≈ 7.25 µM)
CCCNc1nc(NCCC)nc(Nc2nc(SC)cc(-c3cc(OC)c(OC)c(OC)c3)n2)n1 | > 12.5
CCNc1nc(NCC)nc(N2CCCc3ccccc32)n1 | > 12.5
O=C(NNc1nc(Nc2ncccn2)nc(N2CCCCC2)n1)c1ccncc1 | 3.12 (≈ 7.95 µM)
CCCNC1COCCN1c1nc(Nc2nc(SC)cc(-c3ccc(OC)c(OC)c3)n2)nc(N2CCOCC2NCCC)n1 (stereo unspecified) | > 12.5
O=C(NNc1nc(Nc2ccccc2)nc(NC2CCCCC2)n1)c1ccncc1 | 6.25 (≈ 15.5 µM)
COc1cc(-c2cc(N3CCN(C)CC3)nc(N)n2)cc(OC)c1OC | > 12.5
O=C(NNc1nc(Nc2ccccc2)nc(Nc2ccccc2)n1)c1ccncc1 | > 12.5
CCNC1CN(c2nc(N3CCCc4ccccc43)nc(N3CCCc4ccccc43)n2)CCO1 (stereo unspecified) | > 12.5
CC(C)Nc1nc(NC(C)C)nc(N2CCCCC2)n1 | 12.5 (≈ 44.9 µM)
CCNC1CN(c2nc(N3CCc4ccccc4C3)nc(N3CCc4ccccc4C3)n2)CCO1 (stereo unspecified) | 3.12 (≈ 6.62 µM)
CCCCNc1nc(NNC(=O)c2ccncc2)nc(N2CCCc3ccccc32)n1 | 6.25 (≈ 14.9 µM)
CCN(CC)CCNc1nc(N2CCCc3ccccc32)nc(N2CCCc3ccccc32)n1 | > 12.5
CN(C)CCNc1nc(NCCN(C)C)nc(N2CCCCC2)n1 | > 12.5
c1ccc2c(c1)CCCN2c1nc(N2CCOCC2)nc(N2CCCc3ccccc32)n1 | > 12.5
CC(C)(C)Nc1nc(NC(C)(C)C)nc(N2CCCCC2)n1 | > 12.5

Tested on: not listed separately
Experiment: (§1) Cytotoxicity against Vero cells after 24 hrs by MTS assay
Format: cell-based
Details: chlorocebus sabaeus, Vero cells; read-out: MIC
Procedure, shortened: (§2)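 VERO cells were seeded at 20,000/well in MEM + 10% FBS with antibiotics and left to adhere overnight at 37 °C, 5% CO₂. Compound dilutions were added in MEM + 10% FBS for 24 h, with DMSO as negative control and a known toxic compound as positive control. Read-out was MTS, 2 h, A490, with DMSO wells taken as 100% survival.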

SMILES | MCC at 24 h [µg/mL]
CCCNc1nc(NCCC)nc(N2CCCCC2)n1 | > 12.5

Tested on: Vero
Experiment: as §1
Format: cell-based
Details: chlorocebus sabaeus, vero, 24 h
Procedure, shortened: as §2

SMILES | Activity
COc1cc(-c2cc(SC)nc(Nc3nc(NC(C)(C)C)nc(NC(C)(C)C)n3)n2)cc(OC)c1OC | Non-toxic
CC(C)Nc1nc(NNC(=O)c2ccncc2)nc(N2CCCc3ccccc32)n1 | Non-toxic
O=C(NNc1nc(N2CCOCC2)nc(N2CCCc3ccccc32)n1)c1ccncc1 | Non-toxic
CC(C)(C)Nc1nc(NNC(=O)c2ccncc2)nc(N2CCc3ccccc3C2)n1 | Non-toxic
O=C(NNc1nc(N2CCc3ccccc3C2)nc(N2CCc3ccccc3C2)n1)c1ccncc1 | Non-toxic
O=C(NNc1nc(N2CCCCC2)nc(N2CCc3ccccc3C2)n1)c1ccncc1 | Non-toxic
O=C(NNc1nc(Nc2ncccn2)nc(N2CCCCC2)n1)c1ccncc1 | Non-toxic
CCNC1CN(c2nc(N3CCc4ccccc4C3)nc(N3CCc4ccccc4C3)n2)CCO1 (stereo unspecified) | Non-toxic

Tested on: not listed separately
Experiment: Cytotoxicity against mouse BMDM after 48 hrs by MTS assay
Format: cell-based
Details: BMDM (bone marrow-derived macrophages), read-out: MIC
Procedure, shortened: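 Mouse femur bone marrow was flushed with DMEM + 10% FBS, 15% L-929 conditioned supernatant and non-essential amino acids. Cells were plated at 10⁵/well, medium was changed every 3rd day, and cells were used at day 5. Compounds were added in antibiotic-free FBS-DMEM for 48 h at 37 °C, 5% CO₂. Read-out was MTS, 2 h, A490, with DMSO wells taken as 100% survival.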

SMILES | MCC at 48 h [µg/mL]
CCCNc1nc(NCCC)nc(N2CCCCC2)n1 | > 12.5

Same assay, conditions: bmdm, 48 h

SMILES | Activity
COc1cc(-c2cc(SC)nc(Nc3nc(NC(C)(C)C)nc(NC(C)(C)C)n3)n2)cc(OC)c1OC | Toxic
CC(C)Nc1nc(NNC(=O)c2ccncc2)nc(N2CCCc3ccccc32)n1 | Non-toxic
O=C(NNc1nc(N2CCOCC2)nc(N2CCCc3ccccc32)n1)c1ccncc1 | Non-toxic
CC(C)(C)Nc1nc(NNC(=O)c2ccncc2)nc(N2CCc3ccccc3C2)n1 | Toxic
O=C(NNc1nc(N2CCc3ccccc3C2)nc(N2CCc3ccccc3C2)n1)c1ccncc1 | Toxic
O=C(NNc1nc(N2CCCCC2)nc(N2CCc3ccccc3C2)n1)c1ccncc1 | Toxic
O=C(NNc1nc(Nc2ncccn2)nc(N2CCCCC2)n1)c1ccncc1 | Non-toxic
CCNC1CN(c2nc(N3CCc4ccccc4C3)nc(N3CCc4ccccc4C3)n2)CCO1 (stereo unspecified) | Toxic
